# Results: ChEMBL document CHEMBL1687827, “Profiling the Aspergillus fumigatus proteome in response to caspofungin” (2011)
# The source made the active and inactive calls. No cut-off for these calls is given here.
# Key:
# Aspergillus fumigatus [1] = test: Induction of change in Ribosomal protein S5 protein level in iTRAQ114 labelled cell wall fraction of drug-resistant Aspergillus fumigatus EMFR-S678P at 0.12 ug/ml after 24 hrs in YPD medium by MS (MS/MS) analysis relative to control; assay type: functional, organism-based
# How it was run: (§1)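 Conidia at 1 × 10⁵/ml were grown at 37°C, shaking at 225 rpm, in YPD with or without 0.12 μg/ml caspofungin for 24 or 48 h. The culture filtrate was kept as the secreted fraction. Mycelia were lysed by French press in HEPES/glycerol/EDTA/PMSF/DTT buffer, and the 5,000 × g pellet was washed to give CW/PM. Proteins were reduced, alkylated and trypsin-digested at 37°C overnight, then iTRAQ-labelled and run by 2D LC-MS/MS. Ratios are the median of unique-peptide ratios, median-normalized, versus the no-drug control.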
# Aspergillus fumigatus [2] = test: Induction of change in 40S ribosomal protein S3Ae protein level in iTRAQ114 labelled cell wall fraction of drug-susceptible Aspergillus fumigatus KU80 delta-akuB at 0.12 ug/ml after 24 hrs in YPD medium by MS (MS/MS) analysis relative to control; assay type: functional
# How it was run: (§2)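 Conidia at 1 × 10⁵/ml grown shaking at 37°C in YPD with or without 0.12 μg/ml caspofungin; mycelia filtered at 24 or 48 h. Secreted fraction taken from the filtrate; cell wall/plasma membrane pellet recovered after French-press lysis and a 5,000 × g spin. Proteins trypsin-digested and iTRAQ-labelled, drug vs no-drug channels at each time, then 2D LC-MS/MS. Protein ratio is the median of ratios from uniquely assigned peptides after median normalization.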
# Aspergillus fumigatus [3] = test: Induction of change in BYS1 domain protein, putative protein level in iTRAQ-118 labelled cell wall fraction of drug-resistant Aspergillus fumigatus EMFR-S678P at 0.12 ug/ml after 24 hrs in YPD medium by MS (MS/MS) analysis relative to control; assay type: functional, organism-based; how it was run: as §1
# Aspergillus fumigatus [4] = test: Induction of change in thioredoxin TrxA protein level in iTRAQ-118 labelled cell wall fraction of drug-resistant Aspergillus fumigatus EMFR-S678P at 0.12 ug/ml after 24 hrs in YPD medium by MS (MS/MS) analysis relative to control; assay type: functional, organism-based; how it was run: as §1
# Aspergillus fumigatus [5] = test: Antifungal activity against drug-resistant Aspergillus fumigatus EMFR-S678P assessed as change in hyphal morphology by YPD medium; assay type: functional; details: read-out: MEC
# How it was run: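 CLSI M38-A2 broth microdilution, run in triplicate in RPMI or YPD medium as the line specifies. Caspofungin was dissolved in sterile water. The minimum effective concentration (MEC) was the lowest concentration giving a significant change in hyphal morphology visible to the eye.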
# Aspergillus fumigatus [6] = test: Induction of change in 60s ribosomal protein yl6 protein level in iTRAQ114 labelled secreted fraction of drug-susceptible Aspergillus fumigatus KU80 delta-akuB at 0.12 ug/ml after 24 hrs in YPD medium by MS (MS/MS) analysis relative to control; assay type: functional; how it was run: as §2
# Aspergillus fumigatus [7] = test: Induction of change in ribosomal protein L26 protein level in iTRAQ-116 labelled secreted fraction of drug-resistant Aspergillus fumigatus EMFR-S678P at 0.12 ug/ml after 48 hrs in YPD medium by MS (MS/MS) analysis relative to control; assay type: functional, organism-based; how it was run: as §1
# Aspergillus fumigatus [8] = test: Induction of change in choline oxidase (CodA), putative protein level in iTRAQ-116 labelled secreted fraction of drug-susceptible Aspergillus fumigatus KU80 delta-akuB at 0.12 ug/ml after 48 hrs in YPD medium by MS (MS/MS) analysis relative to control; assay type: functional; how it was run: as §2
# Aspergillus fumigatus [9] = test: Induction of change in plasma membrane H -ATPase protein level in iTRAQ-116 labelled secreted fraction of drug-susceptible Aspergillus fumigatus KU80 delta-akuB at 0.12 ug/ml after 48 hrs in YPD medium by MS (MS/MS) analysis relative to control; assay type: functional
# How it was run: (§3)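 Conidia (1 × 10⁵/ml) grown in YPD, 37°C, 225 rpm, ± 0.12 μg/ml caspofungin; filtrate taken as secreted fraction, French-press lysate 5,000 × g pellet as cell wall/plasma membrane. Trypsin digests 8-plex iTRAQ-labelled (drug-free channels as references), pooled, 2D-chromatography, MS/MS. Median-normalized; protein ratio = median of unique-peptide ratios, log2 normalized.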
# Aspergillus fumigatus [10] = test: Induction of change in citrate synthase, eukaryotic protein level in iTRAQ-116 labelled cell wall fraction of drug-susceptible Aspergillus fumigatus KU80 delta-akuB at 0.12 ug/ml after 48 hrs in YPD medium by MS (MS/MS) analysis relative to control; assay type: functional; how it was run: as §2
# Aspergillus fumigatus [11] = test: Induction of change in NAP family protein level in iTRAQ-118 labelled cell wall fraction of drug-susceptible Aspergillus fumigatus KU80 delta-akuB at 0.12 ug/ml after 24 hrs in YPD medium by MS (MS/MS) analysis relative to control; assay type: functional; how it was run: as §2
# Aspergillus fumigatus [12] = test: Induction of change in thioredoxin TrxA protein level in iTRAQ-118 labelled cell wall fraction of drug-susceptible Aspergillus fumigatus KU80 delta-akuB at 0.12 ug/ml after 24 hrs in YPD medium by MS (MS/MS) analysis relative to control; assay type: functional; how it was run: as §3
# Aspergillus fumigatus [13] = test: Induction of change in ubiquinol-cytochrome C reductase complex core protein 2, putative protein level in iTRAQ-118 labelled cell wall fraction of drug-susceptible Aspergillus fumigatus KU80 delta-akuB at 0.12 ug/ml after 24 hrs in YPD medium by MS (MS/MS) analysis relative to control; assay type: functional; how it was run: as §3
# Aspergillus fumigatus [14] = test: Induction of change in 60s ribosomal protein yl17-b gene expression in drug-susceptible Aspergillus fumigatus KU80 delta-akuB at 0.12 ug/ml after 24 hrs in YPD medium by microarray analysis relative to control; assay type: functional
# How it was run: (§4)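 Mycelia grown in YPD ± 0.12 μg/ml caspofungin (1 × 10⁵ conidia/ml, 37°C, shaking) and harvested at 24 or 48 h. Total RNA extracted, DNase-treated and quality-checked; 2 μg labelled per TIGR SOP M007 and hybridized to whole-genome arrays. Three independent experiments with dye flip (6 replicates); drug vs untreated fold change.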
# Aspergillus fumigatus [15] = test: Induction of change in 60s ribosomal protein L24, putative gene expression in drug-susceptible Aspergillus fumigatus KU80 delta-akuB at 0.12 ug/ml after 24 hrs in YPD medium by microarray analysis relative to control; assay type: functional; how it was run: as §4
# Aspergillus fumigatus [16] = test: Induction of change in mitochondrial hypoxia responsive domain protein level in iTRAQ121 labelled cell wall fraction of drug-susceptible Aspergillus fumigatus KU80 delta-akuB at 0.12 ug/ml after 48 hrs in YPD medium by MS (MS/MS) analysis relative to control; assay type: functional; how it was run: as §3
# Aspergillus fumigatus [17] = test: Induction of change in glucosamine-fructose-6-phosphate aminotransferase protein level in iTRAQ-118 labelled cell wall fraction of drug-resistant Aspergillus fumigatus EMFR-S678P at 0.12 ug/ml after 24 hrs in YPD medium by MS (MS/MS) analysis relative to control; assay type: functional, organism-based; how it was run: as §1
# Aspergillus fumigatus [18] = test: Induction of change in nuclear transport factor NTF-2, putative protein level in iTRAQ-116 labelled secreted fraction of drug-resistant Aspergillus fumigatus EMFR-S678P at 0.12 ug/ml after 48 hrs in YPD medium by MS (MS/MS) analysis relative to control; assay type: functional; how it was run: as §1
smiles,measurement,setting,value
CC[C@H](C)C[C@H](C)CCCCCCCCC(=O)N[C@H]1C[C@@H](O)[C@@H](NCCN)NC(=O)[C@@H]2[C@@H](O)CCN2C(=O)[C@H]([C@H](O)CCN)NC(=O)[C@H]([C@H](O)[C@@H](O)c2ccc(O)cc2)NC(=O)[C@@H]2C[C@@H](O)CN2C(=O)[C@H]([C@@H](C)O)NC1=O [CASPOFUNGIN],Activity,Aspergillus fumigatus [1],inactive
same,fold change (FC),Aspergillus fumigatus [2],2.3
same,Activity,Aspergillus fumigatus [3],inactive
same,Activity,Aspergillus fumigatus [4],inactive
same,minimal effective concentration,Aspergillus fumigatus [5],> 16 µg/mL
same,fold change (FC),Aspergillus fumigatus [6],1.1
same,Activity,Aspergillus fumigatus [7],inactive
same,fold change (FC),Aspergillus fumigatus [8],-2
same,fold change (FC),Aspergillus fumigatus [9],-1.7
same,fold change (FC),Aspergillus fumigatus [10],-1.2
same,fold change (FC),Aspergillus fumigatus [11],2.8
same,fold change (FC),Aspergillus fumigatus [12],-3.2
same,fold change (FC),Aspergillus fumigatus [13],-2
same,fold change (FC),Aspergillus fumigatus [14],3.5
same,fold change (FC),Aspergillus fumigatus [15],3.5
same,fold change (FC),Aspergillus fumigatus [16],-2.1
same,Activity,Aspergillus fumigatus [17],inactive
same,fold change (FC),Aspergillus fumigatus [18],1.07
